Test results taken from ChEMBL document CHEMBL4665734, “Optimization of globomycin analogs as novel gram-negative antibiotics” (Bioorg Med Chem Lett, 2020).
In brackets after ≈: the same amount, converted by molar mass.

Tests used:
Escherichia coli = assay: Inhibition of LspA in Escherichia coli CFT073imp4213 harboring outer membrane-permeable mutant assessed as inhibition of bacterial growth
Method in brief: (§1)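 Read-out is the minimum inhibitory concentration, reported in µM.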

Escherichia coli CFT073 = assay: Inhibition of LspA in wild type Escherichia coli CFT073 assessed as inhibition of bacterial growth; method in brief: as §1
[1] = Growth inhibition of Staphylococcus aureus USA300
[2] = Lipophilicity, logD of the compound at pH 7.4; settings: buffer, pH 7.4, logD
[3] = Stability of the compound in human plasma assessed as parent compound remaining after 24 hrs; assay type: ADME, cell-free; settings: read-out: Stabilty
Method in brief: (§2)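 Test compound incubated for 24 hour in human, rat or mouse plasma. Stability is reported as the percentage of parent compound remaining.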

[4] = Stability of the compound in mouse plasma assessed as parent compound remaining after 24 hrs; assay type: ADME, cell-free; settings: read-out: Stabilty; method in brief: as §2

Compound: CCCCCC[C@H]1OC(=O)CNC(=O)[C@H]([C@H](C)O)NC(=O)[C@H](CN)NC(=O)[C@H](C2CCCCC2)NC(=O)[C@H](CC)N(C)C(=O)[C@@H]1C
- MIC (Escherichia coli): 0.14 µM (≈ 0.0914 µg/mL)
- MIC (Escherichia coli CFT073): 8.8 µM (≈ 5.74 µg/mL)
- MIC [1]: > 100 µM

Compound: CCCCCC[C@H]1OC[C@@H](C)NC(=O)[C@H](CN(C)CCCN)NC(=O)[C@H](CN)NC(=O)[C@H](C2CCCCCC2)NC(=O)[C@H](CCC)N(C)C(=O)[C@@H]1C
- logD [2]: 1.8
- MIC (Escherichia coli): 0.39 µM (≈ 0.287 µg/mL)
- MIC (Escherichia coli CFT073): 8.8 µM (≈ 6.49 µg/mL)
- MIC [1]: 100 µM (≈ 73.7 µg/mL)

Compound: CCCCCC[C@H]1OC(=O)CNC(=O)[C@H]([C@H](C)O)NC(=O)[C@H](CN)NC(=O)[C@H](CCC(N)=O)NC(=O)[C@H](CC(C)C)N(C)C(=O)[C@@H]1C
- MIC (Escherichia coli): > 100 µM
- MIC (Escherichia coli CFT073): > 100 µM
- MIC [1]: > 100 µM

Compound: COC(C)(C)CCCCCC[C@H]1OC(=O)CNC(=O)[C@H]([C@H](C)O)NC(=O)[C@H](CN)NC(=O)[C@H](C2CCCCC2)NC(=O)[C@H](CC(C)C)N(C)C(=O)[C@@H]1C
- logD [2]: 2.8
- MIC (Escherichia coli): 0.048 µM (≈ 0.0361 µg/mL)
- MIC (Escherichia coli CFT073): 2.2 µM (≈ 1.66 µg/mL)
- MIC [1]: > 100 µM

Compound: CCCCCC[C@H]1OC(=O)CNC(=O)[C@H]([C@H](C)O)NC(=O)[C@H](CN)NC(=O)[C@H](C2CCCCCC2)NC(=O)[C@H](CC(C)C)N(C)C(=O)[C@@H]1C
- logD [2]: 3.4
- MIC (Escherichia coli): 0.014 µM (≈ 0.00973 µg/mL)
- MIC (Escherichia coli CFT073): 1.1 µM (≈ 0.764 µg/mL)
- MIC [1]: 50 µM (≈ 34.7 µg/mL)

Compound: CCCCCC[C@H]1OC[C@@H](C)NC(=O)[C@H](CNCCCN)NC(=O)[C@H](CN)NC(=O)[C@H](C2CCCCCC2)NC(=O)[C@H](CCC)N(C)C(=O)[C@@H]1C
- logD [2]: 1.1
- MIC (Escherichia coli): 0.28 µM (≈ 0.202 µg/mL)
- MIC (Escherichia coli CFT073): 3.1 µM (≈ 2.24 µg/mL)
- MIC [1]: 50 µM (≈ 36.2 µg/mL)

Compound: CCC[C@H]1C(=O)N[C@@H](C2CCCCCC2)C(=O)N[C@@H](CN)C(=O)N[C@@H]([C@H](C)O)C(=O)NCC(=O)O[C@H](C[C@@H]2CC[C@@H]3CC[C@H]2C3)[C@@H](C)C(=O)N1C
- logD [2]: 3.1
- MIC (Escherichia coli): 0.009 µM (≈ 0.00647 µg/mL)
- MIC (Escherichia coli CFT073): 0.4 µM (≈ 0.288 µg/mL)
- MIC [1]: 25 µM (≈ 18 µg/mL)

Compound: CC[C@@H](C)[C@@H]1NC(=O)[C@H](CC(C)C)N(C)C(=O)[C@H](C)[C@@H](CCCCC(C)(C)C)OC(=O)CNC(=O)[C@H]([C@H](C)O)NC(=O)[C@H](CN)NC1=O
- logD [2]: 3
- MIC (Escherichia coli): 0.035 µM (≈ 0.0239 µg/mL)
- MIC (Escherichia coli CFT073): 3.1 µM (≈ 2.12 µg/mL)
- MIC [1]: 100 µM (≈ 68.3 µg/mL)

Compound: CCCCCC[C@H]1OC(=O)CNC(=O)[C@H]([C@H](C)O)NC(=O)[C@H](CN)NC(=O)[C@H](C2CCCCC2)NC(=O)[C@H](CCC)N(C)C(=O)[C@@H]1C
- MIC (Escherichia coli): 0.049 µM (≈ 0.0327 µg/mL)
- MIC (Escherichia coli CFT073): 3.5 µM (≈ 2.33 µg/mL)
- MIC [1]: > 100 µM

Compound: CCCCCC[C@H]1OCCCNC(=O)[C@H]([C@H](C)O)NC(=O)[C@H](CN)NC(=O)[C@H](C2CCCCC2)NC(=O)[C@H](CC(C)C)N(C)C(=O)[C@@H]1C
- remaining at 24 h [3]: 96%
- remaining at 24 h [4]: 101%
- MIC (Escherichia coli): 0.39 µM (≈ 0.266 µg/mL)
- MIC (Escherichia coli CFT073): 12 µM (≈ 8.17 µg/mL)
- MIC [1]: 100 µM (≈ 68.1 µg/mL)

Compound: CCCC(C)(C)CC[C@H]1OC(=O)CNC(=O)[C@H]([C@H](C)O)NC(=O)[C@H](CN)NC(=O)[C@H]([C@H](C)CC)NC(=O)[C@H](CC(C)C)N(C)C(=O)[C@@H]1C
- logD [2]: 3.2
- MIC (Escherichia coli): 0.034 µM (≈ 0.0232 µg/mL)
- MIC (Escherichia coli CFT073): 3.1 µM (≈ 2.12 µg/mL)
- MIC [1]: 100 µM (≈ 68.3 µg/mL)

Compound: CC(C)C[C@H]1C(=O)N[C@@H](C2CCCCC2)C(=O)N[C@@H](CN)C(=O)N[C@@H]([C@H](C)O)C(=O)NCC(=O)O[C@H](CCCCCCC(C)(C)O)[C@@H](C)C(=O)N1C
- logD [2]: 2.2
- MIC (Escherichia coli): 0.55 µM (≈ 0.406 µg/mL)
- MIC (Escherichia coli CFT073): 15 µM (≈ 11.1 µg/mL)
- MIC [1]: > 100 µM

Compound: CC[C@@H](C)[C@@H]1NC(=O)[C@H](CC(C)C)N(C)C(=O)[C@H](C)[C@@H](CCCCCC(F)(F)F)OC(=O)CNC(=O)[C@H]([C@H](C)O)NC(=O)[C@H](CN)NC1=O
- logD [2]: 2
- MIC (Escherichia coli): 0.39 µM (≈ 0.276 µg/mL)
- MIC (Escherichia coli CFT073): 25 µM (≈ 17.7 µg/mL)
- MIC [1]: > 100 µM

Compound: CCCCCC[C@H]1OC[C@@H](C)NC(=O)[C@H](COc2ccc(CCN)cc2)NC(=O)[C@H](CN)NC(=O)[C@H](C2CCCCC2)NC(=O)[C@H](CCC)N(C)C(=O)[C@@H]1C
- logD [2]: 2.4
- MIC (Escherichia coli): 0.048 µM (≈ 0.0371 µg/mL)
- MIC (Escherichia coli CFT073): 1.6 µM (≈ 1.24 µg/mL)
- MIC [1]: 25 µM (≈ 19.3 µg/mL)

Compound: CCCCCC[C@H]1OC[C@@H](C)NC(=O)[C@H](COc2ccc(CN)cc2)NC(=O)[C@H](CN)NC(=O)[C@H](C2CCCCC2)NC(=O)[C@H](CCC)N(C)C(=O)[C@@H]1C
- logD [2]: 2.5
- MIC (Escherichia coli): 0.39 µM (≈ 0.296 µg/mL)
- MIC (Escherichia coli CFT073): 6.3 µM (≈ 4.78 µg/mL)
- MIC [1]: 100 µM (≈ 75.8 µg/mL)

Compound: CCCCCC[C@H]1OC[C@H](C)NC(=O)[C@H]([C@H](C)O)NC(=O)[C@H](CN)NC(=O)[C@H](C2CCCCC2)NC(=O)[C@H](CC(C)C)N(C)C(=O)[C@@H]1C
- remaining at 24 h [3]: 88%
- remaining at 24 h [4]: 93%
- MIC (Escherichia coli): 1 µM (≈ 0.681 µg/mL)
- MIC (Escherichia coli CFT073): 84 µM (≈ 57.2 µg/mL)
- MIC [1]: 71 µM (≈ 48.3 µg/mL)
